Data on 6 compounds can be found in ChEMBL document CHEMBL1154449, “Synthesis, characterization and in vitro antibacterial activity of thiourea and urea derivatives of steroids” (2008).

Test [1] has as its system Staphylococcus aureus. The test is described as follows: Antibacterial activity against Staphylococcus aureus at 1 mg/disk after 18 hrs at 36 degC by disk diffusion method. It is filed as functional. Summed up: (§1)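 Disk diffusion. Strains were subcultured in BHI for 18 h at 37 °C, then suspended in saline by McFarland to about […] CFU/mL. The suspension was mixed with sterile antibiotic agar at 40 °C and poured onto plates, and 6.0 mm paper disks were applied. Test compound stock was made in DMSO and diluted to several concentrations applied to disks. Chloramphenicol disks served as positive control and DMSO disks as negative control. Inhibition zone (mm) was read after 18 h at 36 °C.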
Background: Agar diffusion results depend on both activity and mobility in agar.

In test [2] the test system is Streptococcus pyogenes. The test is described as follows: Antibacterial activity against Streptococcus pyogenes at 1 mg/disk after 18 hrs at 36 degC by disk diffusion method. It is filed as functional. The method in brief: as §1
In test [3] the test system is Salmonella typhimurium. The test is described as follows: Antibacterial activity against Salmonella Typhimurium at 1 mg/disk after 18 hrs at 36 degC by disk diffusion method. It is filed as functional, Salmonella enterica subsp. enterica serovar Typhimurium. Summed up: as §1
Test [4] relates to Escherichia coli. The test is described as follows: Antibacterial activity against Escherichia coli at 1 mg/disk after 18 hrs at 36 degC by disk diffusion method. It is filed as functional. The method in brief:
as §1

The test system of test [5] is Staphylococcus aureus. Kind of test: Antibacterial activity against Staphylococcus aureus after 18 hrs at 37 degC by microdilution method. It is filed as functional. To be noted: in the assay text read “macrodilution” for “microdilution”. A general note: Broth dilution looks for growth in wells or tubes with falling amounts of substance.
The subject of test [6] is Streptococcus pyogenes. Kind of test: Antibacterial activity against Streptococcus pyogenes after 18 hrs at 37 degC by microdilution method. It is filed as functional. To be noted: in the assay text read “macrodilution” for “microdilution”.
For test [7], the system named is Salmonella typhimurium. The test is described as follows: Antibacterial activity against Salmonella Typhimurium after 18 hrs at 37 degC by microdilution method. It is filed as functional, Salmonella enterica subsp. enterica serovar Typhimurium. The conditions noted are these: Salmonella enterica, in the assay text read “macrodilution” for “microdilution”.
For test [8], the system named is Escherichia coli. The test is described as follows: Antibacterial activity against Escherichia coli after 18 hrs at 37 degC by microdilution method. It is filed as functional.
Test [9] deals with Staphylococcus aureus. Kind of test: Antibacterial activity against Staphylococcus aureus at 30 ug/disk after 18 hrs at 36 degC by disk diffusion method. To be noted: read-out: IZ. It is filed as functional. The method in brief: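 S. aureus subcultured in BHI medium 18 h at 37 °C, then suspended in saline per McFarland protocol; suspension mixed with sterile antibiotic agar at 40 °C and poured as plates. Paper disks (6.0 mm) loaded with DMSO-dissolved compound at graded concentrations; chloramphenicol disk positive control, DMSO disk negative control. Inhibition zone diameter (mm) read after 18 h at 36 °C.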

Test [10] deals with Streptococcus pyogenes. The test is described as follows: Antibacterial activity against Streptococcus pyogenes at 30 ug/disk after 18 hrs at 36 degC by disk diffusion method. It is filed as functional. The conditions noted are these: read-out: IZ. Summed up: as §1
Test [11] concerns Salmonella typhimurium. The test is described as follows: Antibacterial activity against Salmonella Typhimurium at 30 ug/disk after 18 hrs at 36 degC by disk diffusion method. It is filed as functional, Salmonella enterica subsp. enterica serovar Typhimurium. To be noted: Salmonella enterica, read-out: IZ. The method in brief:
as §1

The test system of test [12] is Escherichia coli. Kind of test: Antibacterial activity against Escherichia coli at 30 ug/disk after 18 hrs at 36 degC by disk diffusion method. It is filed as functional. The conditions noted are these: read-out: IZ. Summed up: as §1

As a reminder, the MIC is the smallest concentration in the dilution series that meets the test's criterion for growth inhibition. The low end stands for greater potency, the high end for weaker potency.

Converted amounts (≈) assume the structure as drawn.

As for `CC[C@H](/C=C/[C@@H](C)[C@H]1CC[C@H]2[C@@H]3C4=C[C@]5(C[C@@H](OC(C)=O)CC[C@]5(C)[C@H]3CC[C@]12C)NC(=S)N4)C(C)C`, the “inhibition zone (IZ)” value with Staphylococcus aureus [1] came out at 22.5 mm; with Streptococcus pyogenes [2], 21.6 mm; with Salmonella typhimurium [3] it was 19.4 mm; in the test on Escherichia coli [4], 23.4 mm. Further, the MIC against Staphylococcus aureus [5] came to 32 µg/mL (≈ 60.7 µM); against Streptococcus pyogenes [6], 64 µg/mL (≈ 121 µM); in the test with Salmonella typhimurium [7], 32 µg/mL (≈ 60.7 µM); in the test on Escherichia coli [8], 32 µg/mL (≈ 60.7 µM).
For `CC[C@H](/C=C/[C@@H](C)[C@H]1CC[C@H]2[C@@H]3C4=C[C@]5(C[C@@H](OC(C)=O)CC[C@]5(C)[C@H]3CC[C@]12C)NC(=O)N4)C(C)C`, the “inhibition zone (IZ)” value is 14.4 mm in the test with Staphylococcus aureus [1], 12.4 mm in the test on Streptococcus pyogenes [2], 15.2 mm with Salmonella typhimurium [3] and 16.3 mm in the test on Escherichia coli [4]. Moreover, the MIC in the test with Staphylococcus aureus [5] was found to be 64 µg/mL (≈ 125 µM); against Streptococcus pyogenes [6], 128 µg/mL (≈ 251 µM); against Salmonella typhimurium [7] it was 128 µg/mL (≈ 251 µM); in the test on Escherichia coli [8], 64 µg/mL (≈ 125 µM).
For the compound `CC(C)CCC[C@@H](C)[C@H]1CC[C@H]2[C@@H]3CC=C4C[C@@H](O)CC[C@]4(C)[C@H]3CC[C@]12C` [CHOLESTEROL], the “inhibition zone (IZ)” value in the test on Staphylococcus aureus [1] is listed as 9.2 mm; with Streptococcus pyogenes [2], 7.8 mm; in the test on Salmonella typhimurium [3], 8.2 mm; with Escherichia coli [4] it was 9 mm. Besides, the MIC in the test on Staphylococcus aureus [5], against Streptococcus pyogenes [6], in the test on Salmonella typhimurium [7] and against Escherichia coli [8] was 512 µg/mL (≈ 1320 µM) each time.
Consider `CC[C@H](/C=C/[C@@H](C)[C@H]1CC[C@H]2[C@@H]3C4=C[C@]5(C[C@@H](Cl)CC[C@]5(C)[C@H]3CC[C@]12C)NC(=S)N4)C(C)C`, for which the “inhibition zone (IZ)” value came to 19.7 mm in the test with Staphylococcus aureus [1], 23.2 mm with Streptococcus pyogenes [2], 18.7 mm in the test on Salmonella typhimurium [3] and 20.7 mm in the test with Escherichia coli [4]. Also, the MIC with Staphylococcus aureus [5] was 64 µg/mL (≈ 127 µM); against Streptococcus pyogenes [6], 64 µg/mL (≈ 127 µM); in the test with Salmonella typhimurium [7], 32 µg/mL (≈ 63.6 µM); in the test on Escherichia coli [8], 32 µg/mL (≈ 63.6 µM).
Regarding `O=C(N[C@H](CO)[C@H](O)c1ccc([N+](=O)[O-])cc1)C(Cl)Cl` [CHLORAMPHENICOL], the zone of inhibition at 30 µg/disc was determined as 21 mm in the test on Staphylococcus aureus [9], 22.2 mm in the test with Streptococcus pyogenes [10], 25.2 mm with Salmonella typhimurium [11] and 20 mm with Escherichia coli [12].
With `CC[C@H](/C=C/[C@@H](C)[C@H]1CC[C@H]2[C@@H]3C4=C[C@]5(C[C@@H](Cl)CC[C@]5(C)[C@H]3CC[C@]12C)NC(=O)N4)C(C)C`, the “inhibition zone (IZ)” value in the test on Staphylococcus aureus [1] is 16.8 mm; with Streptococcus pyogenes [2] it was 15.2 mm; with Salmonella typhimurium [3], 14.4 mm; in the test with Escherichia coli [4], 14.8 mm. For the same compound, the MIC in the test on Staphylococcus aureus [5] was 64 µg/mL (≈ 131 µM); against Streptococcus pyogenes [6], 128 µg/mL (≈ 263 µM); against Salmonella typhimurium [7], 128 µg/mL (≈ 263 µM); against Escherichia coli [8], 128 µg/mL (≈ 263 µM).
